In ChEMBL document CHEMBL5338714, “Design, synthesis and biological evaluation of biphenyl-benzamides as potent FtsZ inhibitors” (Eur J Med Chem, 2022):
Converted amounts (≈) assume the structure as drawn.

Columns and labels:
Bacillus subtilis [1] = assay: Antibacterial activity against Bacillus subtilis ATCC9372 assessed as bacterial growth inhibition incubated for 18 hrs by CLSI based broth microdilution method; type: functional
Summary of the method: (§1)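 CLSI broth microdilution. Log-phase bacteria in Mueller Hinton broth added to 2-fold serial dilutions spanning 128 to 0.25 or 2 to 0.004 µg/mL. Incubated aerobically for 18 h at 37 °C, then OD600 read. MIC is the lowest concentration giving ≥90% growth inhibition; three independent assays.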

Staphylococcus aureus [2] = assay: Antibacterial activity against Staphylococcus aureus ATCC29213 assessed as bacterial growth inhibition incubated for 18 hrs by CLSI based broth microdilution method; type: functional; summary of the method: as §1
Staphylococcus aureus [3] = assay: Antibacterial activity against Staphylococcus aureus ATCC25923 assessed as bacterial growth inhibition incubated for 18 hrs by CLSI based broth microdilution method; type: functional; summary of the method: as §1
Klebsiella pneumoniae = assay: Antibacterial activity against Klebsiella pneumoniae 14578 assessed as bacterial growth inhibition incubated for 18 hrs by CLSI based broth microdilution method; type: functional
Summary of the method: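 Broth microdilution to CLSI guidelines. Log-phase bacteria grown in Mueller Hinton broth, diluted, then exposed to 2-fold serial dilutions of compound (128 to 0.25 µg/mL or 2 to 0.004 µg/mL). Incubated aerobically 18 h at 37 °C. Growth read as OD600. MIC = lowest concentration giving ≥90% growth inhibition. Three independent assays.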

Staphylococcus aureus [4] = assay: Bactericidal activity against Staphylococcus aureus ATCC25923 incubated for 24 hrs by broth microdilution method; type: functional
Summary of the method: (§2)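 MBC from the broth microdilution plates (MHB, 2-fold dilutions). After 24 h, 5 µL aliquots from clear wells were plated on LB agar and incubated aerobically 24 h at 37 °C, then colonies counted. MBC = lowest concentration with no colonies.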

Bacillus subtilis [5] = assay: Bactericidal activity against Bacillus subtilis ATCC9372 incubated for 24 hrs by broth microdilution method; type: functional; summary of the method: as §2
Bacillus subtilis [6] = assay: Antibacterial activity against Bacillus subtilis MG27 assessed as bacterial growth inhibition incubated for 18 hrs by CLSI based broth microdilution method; type: functional; summary of the method: as §1
Bacillus subtilis [7] = assay: Antibacterial activity against Bacillus subtilis 618 assessed as bacterial growth inhibition incubated for 18 hrs by CLSI based broth microdilution method; type: functional; summary of the method: as §1
Bacillus subtilis [8] = assay: Antibacterial activity against Bacillus subtilis BS01 assessed as bacterial growth inhibition incubated for 18 hrs by CLSI based broth microdilution method; type: functional; summary of the method: as §1
Staphylococcus aureus [9] = assay: Induction of resistance in Staphylococcus aureus ATCC29213 assessed as fold increase in MIC at 0.5 times MIC after 18 passages incubated for 24 hrs by resistance development assay; type: functional
Summary of the method: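 Serial passage of S. aureus ATCC29213. Initial MIC was found by broth microdilution. Bacteria from the 0.5 × MIC tubes (duplicate) were diluted to about 5 × 10^5 CFU/mL and re-exposed to compound for 24 h at 35 °C, then fold increase in MIC was determined. Repeated for 18 passages, with norfloxacin as comparator.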

[10] = Cytotoxicity against African green monkey Vero cells assessed as reduction in cell viability incubated for 72 hrs by alamar blue staining based assay; type: toxicity; settings: chlorocebus sabaeus
Summary of the method: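 Vero cells seeded at about 2 × 10^3 per well, 37 °C, 5% CO2. Compound added after 24 h and incubated 72 h. AlamarBlue (1:10 v/v) then added for 3 h in the dark, read at Ex/Em 560/590 nm. CC50 is the lowest concentration causing 50% loss of viability.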

[11] = Selectivity index, ratio of CC50 for African green monkey Vero cells to MIC for Bacillus subtilis ATCC9372; type: toxicity, cell-based; settings: read-out: Selectivity Index
Summary of the method: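 CC50 in Vero cells (72 h Alamar blue) divided by broth microdilution MIC against B. subtilis ATCC9372.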

[12] = Metabolic stability in human liver microsomes assessed as half life preincubated for 5 mins followed by NADPH addition measured upto 45 mins by LC/MS analysis; type: ADME, Microsome; settings: time < 50 min
Summary of the method: (§3)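 Liver microsomes at 0.75 mg/mL final protein, with test article and NADPH regeneration system (6 mM) in 100 mM phosphate buffer, pH 7.4. Preincubated 5 min at 37 °C, then started with NADPH. Quenched with acetonitrile containing internal standard at 5, 15, 30 and 45 min, centrifuged, and percent remaining measured by LC/MS. Ketanserin served as reference.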

[13] = Metabolic stability in rat liver microsomes assessed as half life preincubated for 5 mins followed by NADPH addition measured upto 45 mins by LC/MS analysis; type: ADME, Microsome; settings: time < 50 min; summary of the method: as §3
[14] = Metabolic stability in mouse liver microsomes assessed as half life preincubated for 5 mins followed by NADPH addition measured upto 45 mins by LC/MS analysis; type: ADME, Microsome; settings: time < 50 min; summary of the method: as §3
[15] = Metabolic stability in human liver microsomes assessed as intrinsic clearance preincubated for 5 mins followed by NADPH addition measured upto 45 mins by LC/MS analysis; type: ADME, Microsome; settings: time < 50 min, read-out: CLH; summary of the method: as §3
[16] = Metabolic stability in rat liver microsomes assessed as intrinsic clearance preincubated for 5 mins followed by NADPH addition measured upto 45 mins by LC/MS analysis; type: ADME, Microsome; settings: time < 50 min, read-out: CLH; summary of the method: as §3
[17] = Metabolic stability in mouse liver microsomes assessed as intrinsic clearance preincubated for 5 mins followed by NADPH addition measured upto 45 mins by LC/MS analysis; type: ADME, Microsome; settings: time < 50 min, read-out: CLH; summary of the method: as §3

MIC (Bacillus subtilis [1]) [mg/L] | MIC (Staphylococcus aureus [2]) [mg/L] | MIC (Staphylococcus aureus [3]) [mg/L] | Compound | other results
0.25 (≈ 0.707 µM) | 1 (≈ 2.83 µM) | 1 (≈ 2.83 µM) | Cc1ccccc1-c1cccc(COc2ccc(F)c(C(N)=O)c2F)c1 | 
0.016 (≈ 0.0408 µM) | 0.5 (≈ 1.28 µM) | 0.5 (≈ 1.28 µM) | NC(=O)c1c(F)ccc(OCc2cccc(-c3ccc(Cl)cc3F)c2)c1F | MIC (Bacillus subtilis [6]): 0.031 mg/L (≈ 0.0791 µM); MIC (Bacillus subtilis [7]): 0.016 mg/L (≈ 0.0408 µM); MIC (Bacillus subtilis [8]): 0.016 mg/L (≈ 0.0408 µM)
0.125 (≈ 0.283 µM) | 0.5 (≈ 1.13 µM) | 0.5 (≈ 1.13 µM) | NC(=O)c1c(F)ccc(OCc2cccc(-c3ccc(Cl)cc3C(F)(F)F)c2)c1F | 
0.125 (≈ 0.35 µM) | 2 (≈ 5.6 µM) | 1 (≈ 2.8 µM) | NC(=O)c1c(F)ccc(OCc2cccc(-c3ccc(F)cc3)c2)c1F | 
> 128 | > 128 | > 128 | NC(=O)c1c(F)ccc(OCc2cccc(-c3ccc(C(F)(F)F)c(F)c3)c2)c1F | 
0.031 (≈ 0.0702 µM) | 0.25 (≈ 0.566 µM) | 0.25 (≈ 0.566 µM) | NC(=O)c1c(F)ccc(OCc2cccc(-c3ccc(C(F)(F)F)cc3Cl)c2)c1F | MIC (Bacillus subtilis [6]): 0.063 mg/L (≈ 0.143 µM); MIC (Bacillus subtilis [7]): 0.063 mg/L (≈ 0.143 µM); MIC (Bacillus subtilis [8]): 0.031 mg/L (≈ 0.0702 µM)
0.063 (≈ 0.148 µM) | 1 (≈ 2.35 µM) | 1 (≈ 2.35 µM) | NC(=O)c1c(F)ccc(OCc2cccc(-c3ccc(C(F)(F)F)cc3F)c2)c1F | 
0.031 (≈ 0.0759 µM) | 0.25 (≈ 0.612 µM) | 0.25 (≈ 0.612 µM) | NC(=O)c1c(F)ccc(OCc2cccc(-c3ccc(Cl)cc3Cl)c2)c1F | 
0.031 (≈ 0.0736 µM) | 0.25 (≈ 0.593 µM) | 0.25 (≈ 0.593 µM) | Cc1cc(C(F)(F)F)ccc1-c1cccc(COc2ccc(F)c(C(N)=O)c2F)c1 | MIC (Bacillus subtilis [6]): 0.063 mg/L (≈ 0.15 µM); MIC (Bacillus subtilis [7]): 0.031 mg/L (≈ 0.0736 µM); MIC (Bacillus subtilis [8]): 0.016 mg/L (≈ 0.038 µM); CC50 at 72 h [10]: > 20 mg/L; selectivity ratio [11]: > 1250
> 128 | > 128 | > 128 | NC(=O)c1c(F)ccc(OCc2cccc(-c3ccc(C(F)(F)F)c(Cl)c3)c2)c1F | 
0.063 (≈ 0.169 µM) | 0.25 (≈ 0.669 µM) | 0.25 (≈ 0.669 µM) | NC(=O)c1c(F)ccc(OCc2cccc(-c3ccc(Cl)cc3)c2)c1F | 

Continued, compound first:

Compound | MIC (Bacillus subtilis [1]) [mg/L] | MIC (Staphylococcus aureus [2]) [mg/L] | MIC (Staphylococcus aureus [3]) [mg/L] | other results
CN[C@H](CC(C)C)C(=O)N[C@H]1C(=O)N[C@@H](CC(N)=O)C(=O)N[C@H]2C(=O)N[C@H]3C(=O)N[C@H](C(=O)N[C@H](C(=O)O)c4cc(O)cc(O)c4-c4cc3ccc4O)[C@H](O)c3ccc(c(Cl)c3)Oc3cc2cc(c3O[C@@H]2O[C@H](CO)[C@@H](O)[C@H](O)[C@H]2O[C@H]2C[C@](C)(N)[C@H](O)[C@H](C)O2)Oc2ccc(cc2Cl)[C@H]1O [VANCOMYCIN] | 1 (≈ 0.69 µM) |  |  | MIC (Klebsiella pneumoniae): > 128 mg/L; MBC (Staphylococcus aureus [4]): 0.5 mg/L (≈ 0.345 µM); MBC (Bacillus subtilis [5]): 1 mg/L (≈ 0.69 µM)
CCc1ccc(-c2cccc(COc3ccc(F)c(C(N)=O)c3F)c2)cc1 | 0.125 (≈ 0.34 µM) | 0.5 (≈ 1.36 µM) | 0.5 (≈ 1.36 µM) | 
N#Cc1ccc(-c2cccc(COc3ccc(F)c(C(N)=O)c3F)c2)cc1 | > 128 | > 128 | > 128 | 
CCCc1ccc(-c2cccc(COc3ccc(F)c(C(N)=O)c3F)c2)cc1 | 0.125 (≈ 0.328 µM) | 1 (≈ 2.62 µM) | 1 (≈ 2.62 µM) | 
CCn1cc(C(=O)O)c(=O)c2cc(F)c(N3CCNCC3)cc21 [NORFLOXACIN] |  |  |  | fold change (FC) (Staphylococcus aureus [9]): 128
NC(=O)c1c(F)ccc(OCc2cccc(-c3ccc(C(F)(F)F)cc3C(F)(F)F)c2)c1F | 0.125 (≈ 0.263 µM) | 0.5 (≈ 1.05 µM) | 0.5 (≈ 1.05 µM) | 
NC(=O)c1c(F)ccc(OCc2cccc(-c3ccc(C(F)(F)F)cc3)c2)c1F | 0.125 (≈ 0.307 µM) | 2 (≈ 4.91 µM) | 1 (≈ 2.45 µM) | 
Cc1ccc(-c2cccc(COc3ccc(F)c(C(N)=O)c3F)c2)cc1 | 0.125 (≈ 0.354 µM) | 0.5 (≈ 1.41 µM) | 0.5 (≈ 1.41 µM) | 
Cc1cccc(-c2cccc(COc3ccc(F)c(C(N)=O)c3F)c2)c1 | 32 (≈ 90.6 µM) | > 128 | > 128 | 
NC(=O)c1c(F)ccc(OCc2nc3cc(Cl)cnc3s2)c1F | 0.5 (≈ 1.41 µM) | 1 (≈ 2.81 µM) | 1 (≈ 2.81 µM) | 
NC(=O)c1c(F)ccc(OC(CO)c2cccc(-c3ccc(C(F)(F)F)cc3)c2)c1F (stereo not given) | 0.5 (≈ 1.14 µM) | 8 (≈ 18.3 µM) | 4 (≈ 9.15 µM) | 
CC(C)c1ccc(-c2cccc(COc3ccc(F)c(C(N)=O)c3F)c2)cc1 | 0.5 (≈ 1.31 µM) | > 128 | > 128 | 
NC(=O)c1c(F)ccc(OCc2ccccc2)c1F | 16 (≈ 60.8 µM) | 64 (≈ 243 µM) | 32 (≈ 122 µM) | 
COc1cc(C(F)(F)F)ccc1-c1cccc(COc2ccc(F)c(C(N)=O)c2F)c1 | 0.063 (≈ 0.144 µM) | 1 (≈ 2.29 µM) | 1 (≈ 2.29 µM) | 
CCCCCc1ccc(-c2cccc(COc3ccc(F)c(C(N)=O)c3F)c2)cc1 | 0.125 (≈ 0.305 µM) | > 128 | > 128 | 
COc1ccc(-c2cccc(COc3ccc(F)c(C(N)=O)c3F)c2)cc1 | 0.25 (≈ 0.677 µM) | 2 (≈ 5.41 µM) | 1 (≈ 2.71 µM) | 
CCCCc1ccc(-c2cccc(COc3ccc(F)c(C(N)=O)c3F)c2)cc1 | 0.125 (≈ 0.316 µM) | 1 (≈ 2.53 µM) | 0.5 (≈ 1.26 µM) | 
NC(=O)c1cc(C(F)(F)F)ccc1-c1cccc(COc2ccc(F)c(C(N)=O)c2F)c1 | > 128 | > 128 | > 128 | 
NC(=O)c1c(F)ccc(OCc2cc(Cl)cc(-c3ccc(C(F)(F)F)cc3)c2)c1F | 1 (≈ 2.26 µM) | > 128 | > 128 | 
NC(=O)c1c(F)ccc(OCc2cccc(-c3ccccc3)c2)c1F | 0.5 (≈ 1.47 µM) | 2 (≈ 5.89 µM) | 2 (≈ 5.89 µM) | 
O=C(c1ccc(F)cc1)C1CCN(CCn2c(=O)[nH]c3ccccc3c2=O)CC1 [KETANSERIN] |  |  |  | half-life [12]: 30.4 min; half-life [13]: 14.5 min; half-life [14]: 8.57 min; CLint scaled [15]: 3.43 L/h/kg; CLint scaled [16]: 10.3 L/h/kg; CLint scaled [17]: 38.2 L/h/kg
CC(C)(C)c1ccc(-c2cccc(COc3ccc(F)c(C(N)=O)c3F)c2)cc1 | 2 (≈ 5.06 µM) | > 128 | > 128 | 
Cc1cc(Cl)ccc1-c1cccc(C(CO)Oc2ccc(F)c(C(N)=O)c2F)c1 (stereo not given) | 0.125 (≈ 0.299 µM) | 1 (≈ 2.39 µM) | 1 (≈ 2.39 µM) | 
